# Source: PubChem (Johns Hopkins Ion Channel Center)
# Sampled rows, rich in hits. Any-hit rate of the full collection: about 3.8%.
# hERG rescue: compounds protecting human hERG from proarrhythmic drug block | CHO-hERG, FluxOR thallium flux, dofetilide IC70 present | AID 1511 | 310,000 compounds, 0.51% hits | Q12809 | activation (rescue from dofetilide block), less the hit threshold, % at 10 µM;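 active means activation above the mean of controls blocked by dofetilide plus 5 SD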;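 further: thallium influx through hERG after potassium depolarization seen as dye fluorescence rise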
# KCNQ1 block: blocks the human KCNQ1 potassium channel. P51787. CHO-K1 KCNQ1, FluxOR thallium flux fluorescence; active compounds read high. 310,000 compounds, 1.3% hits. B-score at 10 µM. AID 2642;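 active means compounds whose thallium flux B-score, printed positive for inhibition, exceeds three library SD while starting fluorescence stays within three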;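 further: channel opened by potassium depolarization with thallium stimulus after 20 min compound exposure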
# KCNK3 block: human KCNK3 channel inhibition, primary screen; O14649; B-score at 10 µM; CHO-KCNK3 thallium flux, FluxOR fluorescence; active compounds read low; AID 602410; 340,000 compounds, 0.84% hits;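 active means B-score under library mean minus 4 SD, starting fluorescence ratio at most library mean plus 5 SD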;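 further: more negative B-score means stronger inhibition of thallium flux through KCNK3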
# KCNQ1 act: potentiates or activates the human KCNQ1 potassium channel. CHO-K1 KCNQ1, thallium flux FluxOR fluorescence; active compounds read high. B-score at 10 µM. 310,000 compounds, 0.35% hits;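 active means fluorescence ratio B-score, a plate-corrected score, at least three library SD, with initial intensity B-score within 5 SD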
#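 Medium – assay buffer, equal DMSO in all wells · Material – CHO-K1 cell line with stable KCNQ1 potassium channel expression · Signal – kinetic FluxOR thallium fluorescence, 10-s 1-Hz baseline, 110-s post-stimulus read · Compound – single concentration per compound, DMSO matched to controls · Schedule – 37 °C overnight plating, 90-min dark dye load, 20-min compound pretreatment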
# KCNK9 block: blocks the human KCNK9 two-pore domain potassium channel; 310,000 compounds, 1.2% hits; HEK293 KCNK9, FluxOR thallium flux fluorescence; active compounds read low; B-score at 10 µM; Q9NPC2;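 active means ratio B-score over 3 SD below the library mean, with starting fluorescence within 5 SD of its mean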;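 further: negative B-score means less thallium flux so channel inhibition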
# Kir21 inh: Kir2.1 (mouse) channel inhibition. HEK293-Kir2.1, FluxOR thallium flux fluorescence; active compounds read low. B-score at 10 µM. 310,000 compounds, 0.85% hits. AID 1672;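 active means fluorescence ratio B-score at or below minus 3 SD of library scores, with starting-brightness B-score within 2 SD, cut at about -4.2 in these data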;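 further: channel flux triggered by added potassium and thallium sulfate stimulus; B-score of peak minus minimum fluorescence over baseline after thallium stimulus; more negative B-score means stronger Kir2.1 block with less thallium influx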
# * hit, by the source's call; i = inactive; . = no result shown.
SMILES,hERG rescue,KCNQ1 block,KCNK3 block,KCNQ1 act,KCNK9 block,Kir21 inh
O=C(CCCn1nnnc1CN1CCOCC1)N1CCN(c2ccccc2F)CC1,-8.6,i,i,8*,i,0.8
COc1ccc(NC(=O)NCCCCc2ccccc2)c(OC)c1,4.6*,i,i,i,i,-0.8
Cc1cccc(-c2cc3nc4c(c(NCc5ccco5)n3n2)CCCC4)c1,-9.1,i,i,i,-7.22*,0.57
O=Cc1ccc(N2CCCC2)c(F)c1,-6.4,i,i,i,i,-0.04
COc1ccc(NC(=S)NCCc2ccccc2OC)c(OC)c1,-10.0,i,i,i,i,-5.65*
CSc1ccc(CN2CCC(Oc3ccc(C(=O)N4CCCC4)cc3)CC2)cc1,-8.5,i,i,i,i,-4.4*
COc1ccc(NC(=O)c2sc3nc(C)cc(C)c3c2N)cc1,4.8*,i,i,i,i,0.38
O=C1NC(=O)/C(=C/c2cc3c(cc2Br)OCO3)S1,7.0*,i,i,i,i,1.14
Clc1ccc2c(c1)-c1nnc(Br)n1-c1ccccc1S2,-11.6,i,i,i,i,-7.16*
N#C/C(=C(/O)COc1ccccc1)c1nnc2n1CCCCC2,-9.9,i,i,i,i,0.79
CCOC(=O)c1c(CN2CCNCC2)nc2ccc(Cl)cc2c1-c1ccccc1,.,.,i,.,.,.
CCOC(=O)c1sc(NS(=O)(=O)c2ccc(C)cc2)nc1C,-8.3,i,i,i,i,-0.91
COc1ccc(C(=O)c2coc3ccc(O)c(CN4CCCC4)c23)cc1,-15.0,i,i,i,i,-1.41
COc1ccccc1-n1c(SCC(=O)N2CCOCC2)nc2ccccc2c1=O,-6.0,i,i,i,i,-0.04
COc1ccccc1NC(=S)NCCc1c[nH]c2ccccc12,-7.8,i,i,i,i,-6.26*
COc1cccc(C(=O)Oc2ccc(/C=N/NC(=O)c3ccncc3)cc2OC)c1,-4.6,i,i,i,i,0.51
NC(=O)CCN1CCN(CCOC2Cc3cc(Cl)ccc3Sc3ccccc32)CC1 (stereo not drawn),-11.3,i,i,i,i,-6.4*
CCCCC(=O)Nc1cccc(-c2cn3ccsc3n2)c1,-7.3,i,i,i,i,-0.63
COc1ccc(NC(=O)CSc2nnc(-c3cc(C)[nH]n3)n2N)cc1OC,-4.2,i,i,i,i,-0.75
C=CCN1C(=O)/C(=C/C=C2/N(CC)c3ccc(S(=O)(=O)N(C)C)cc3N2CC)SC1=S,-16.7,9*,i,i,i,-12.2
CCN(C(=O)c1cc2c(=O)[nH]c3ccc(C)cc3c2s1)c1ccccc1F,9.2*,i,i,26*,i,0.76
Cc1cc(C)c(O)c(NC(=S)NC(=O)Cc2ccccc2)c1,4.8*,i,i,i,i,2.4
CCN(CC)Cc1c(O)ccc2occ(C(=O)c3ccc(OC)cc3)c12,-10.2,i,i,i,i,-1.38
CCCn1c(NCc2ccco2)nc2c1c(=O)n(C)c(=O)n2C,-5.6,i,i,i,i,-0.31
CCCCNC(=S)NC(=O)c1ccc([N+](=O)[O-])cc1,-2.4,i,i,10*,i,-0.79
SMILES,hERG rescue,KCNQ1 block,KCNK3 block,KCNQ1 act,KCNK9 block,Kir21 inh
O=C1NCC(COCc2ccccc2)O1 (stereo not drawn),-6.4,i,i,i,i,2.22
COc1ccccc1NC(=O)C(C)OC(=O)CCCOc1ccccc1 (stereo not drawn),-6.1,i,i,i,i,-4.82*
CCCCn1c(=O)n(Cc2cccc(F)c2)c(=O)c2c1ncn2Cc1ccco1,-7.3,i,-10.3*,i,i,-0.04
O=[N+]([O-])c1ccc(N2CCC(O)CC2)nc1,-5.3,i,i,i,i,0.01
CCOC(=O)N1CCN(C(=O)COC(=O)c2cc(Cl)cc(Cl)c2)CC1,.,.,i,.,.,.
CCC1CCCCN1C(=O)COc1ccc2c(c1)OCO2 (stereo not drawn),-4.8,i,i,i,i,0.38
CC(C)(C)c1cc[n+](-c2[nH]c(=O)sc2/C=N/NC([S-])=Nc2ccccc2)cc1,-27.6,8*,i,i,i,-9.26
O=C(NC(=S)Nc1ccccc1N1CCOCC1)c1ccc(-c2ccccc2F)o1,-5.3,i,i,13*,i,-1.28
CN(C)CCNc1ncnc2oc(-c3ccccc3)c(-c3ccccc3)c12,-7.0,i,i,i,i,-4.7*
COc1ccc(NC(=S)Nc2ccccn2)c(OC)c1,5.2*,i,i,i,i,-1.7
O=C(Nc1ccc([N+](=O)[O-])cc1)/C(=C/c1cccc([N+](=O)[O-])c1)NC(=O)C1CCCCC1,-3.5,i,i,i,-6.87*,-0.32
NC1=NC(=O)/C(=C\c2ccsc2)S1,-7.7,i,i,i,i,0.83
OC1(c2ccc(Cl)cc2)CN(c2ccccc2)C2=[N+]1CCS2 (stereo not drawn),-14.1,6*,i,i,i,-0.97
COc1ccc2ccccc2c1-c1sc(Nc2ccccc2)n[n+]1-c1ccc(F)cc1,-27.2,7*,i,i,-7.38*,-5.62*
CCOc1ccc(CCNC(=O)COC(=O)c2cccc(S(=O)(=O)N3CCCCC3)c2)cc1OCC,-18.4,i,i,i,-7.9*,0.17
Cc1ccc(C(=O)C(O)C(c2ccc(C)cc2)N2CCCCC2)cc1 (stereo not drawn),-6.3,i,i,i,i,0.11
COc1ccc(C2C/C(=N\O)C(C)(C)O2)cc1 (stereo not drawn),-4.9,i,i,i,i,-1.52
COc1ccc(N2C(=O)[C@@H]3[C@H](C2=O)[C@H](C(=O)c2ccc(OC(C)=O)cc2)N2N=CC=C[C@@H]32)cc1,-11.4,i,.,i,i,-4.81*
Clc1ccc(Cn2c(-c3cccnc3Cl)nc3ccccc32)cc1,-13.3,i,i,i,i,-5.33*
C=CCc1ccc(OCCN2CCc3ccccc3C2)c(OC)c1,-12.0,i,i,i,i,-10.2*
O=[N+]([O-])c1cc2c(cc1CN1CCN(c3ccccc3)CC1)OCO2,-1.6,i,i,i,i,-1.36
Cc1ccc(OCC(=O)c2cc(C)n(C3CC3)c2C)c([N+](=O)[O-])n1,-1.1,i,i,i,i,1.95
